What all share (assay type): functional, cell-based
A short description of assay [1]: Proliferation of human (JN.24 cloned) V gamma-2 V delta-2 T cell. Summed up:
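JN.24 CD4+ clone, 1×10^5 cells/well, stimulated in duplicate or triplicate with half-log dilutions of antigen plus 1×10^5 CP.EBV B cells fixed with 0.05% glutaraldehyde (1:1). Supernatant removed at 18 h, then cultures pulsed with 1 µCi 3H-thymidine and harvested 16–18 h later; mean proliferation gives EC50.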

Assay [2] can be described thus: TNF-alpha release is determined to know human (JN.24 cloned) V gamma-2 V delta-2 T cell stimulation. Summed up: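 JN.24 CD4+ clone, 1×10^5 cells/well, cultured in duplicate or triplicate with half-log antigen dilutions and 1×10^5 glutaraldehyde-fixed (0.05%) CP.EBV B cells as APC (1:1). Supernatants collected after 18 h; TNF-α quantified by sandwich ELISA against a TNF-α standard curve; EC50 from dose response.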

Assay [3] in a line: Proliferation of human (12g12 cloned) V gamma-2 V delta-2 T cell. Summed up: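 Clone 12G12 at 1×10^5 cells/well with 1×10^5 fixed Va2 fibrosarcoma cells as APC (1:1), exposed in duplicate or triplicate to half-log antigen dilutions. After 18 h supernatant removal, 1 µCi 3H-thymidine pulse; harvest 16–18 h later; EC50 from mean proliferation.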
Assay [4] can be described thus: TNF-alpha release is determined to know human (12g12 cloned) V gamma-2 V delta-2 T cell stimulation. In a few lines:
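12G12 cells (1×10^5/well) cocultured 1:1 with glutaraldehyde-fixed Va2 transformed fibrosarcoma cells as APC and half-log antigen dilutions, in duplicate or triplicate. Supernatant taken at 18 h, TNF-α measured by sandwich ELISA against a standard curve; EC50 from dose response.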

One may read the EC50 as the concentration needed to bring the measured effect to its halfway point.

“And” between values parts separate entries of the source, which are not always exact repeats. Equal entries are not always repeated. A value given as a limit tells only on which side of the number the result lay.

On to `O=P(O)(O)OP(=O)(O)OCC[C@H]1CO1`, for which the EC50 in assay [1] (Homo sapiens, T-cell) is above 100000 nM; in assay [2] (Homo sapiens, T-cell) it was above 100000 nM.
Consider `C[C@@](O)(CBr)CCOP(=O)(O)OP(=O)(O)O`, for which the concentration giving a half-maximal response (EC50) in assay [3] (Homo sapiens, T-cell) is 0.9 nM; in assay [3] (t-cell), 0.8 nM; in assay [4] (Homo sapiens, T-cell), 9 nM; in assay [4] (t-cell) it was 8 nM.
Regarding `O=P(O)(O)OP(=O)(O)OCC[C@@H]1CO1`, the EC50 in assay [1] (Homo sapiens, T-cell) was above 100000 nM; in assay [2] (Homo sapiens, T-cell), above 100000 nM.
In the case of `C[C@@]1(CCOP(=O)(O)OP(=O)(O)O)CO1`, the EC50 in assay [1] (t-cell) was 1.4 nM and 3.1 nM and 1.3 nM; in assay [3] (Homo sapiens, T-cell), 1 nM; in assay [3] (t-cell), 1 nM; in assay [4] (t-cell), 1.3 nM and 3.7 nM.
With `O=P(O)(O)OP(=O)(O)OCC[C@@H](O)CBr`, the EC50 in assay [1] (Homo sapiens, T-cell) worked out at 1200 nM; in assay [2] (Homo sapiens, T-cell), 500 nM.
Turning to `O=P(O)(O)OP(=O)(O)OCC[C@H](O)CBr`, the EC50 in assay [1] (Homo sapiens, T-cell) was 4000 nM; in assay [2] (Homo sapiens, T-cell) it was 2000 nM.
For the compound `C[C@](O)(CBr)CCOP(=O)(O)OP(=O)(O)O`, the EC50 is 170 nM in assay [1] (Homo sapiens, T-cell); 120 nM and 110 nM and 85 nM in assay [1] (t-cell); 1.4 nM and 0.5 nM in assay [3] (t-cell); 5 nM in assay [4] (Homo sapiens, T-cell); 4 nM in assay [4] (t-cell).
With `CC1(CCOP(=O)(O)OP(=O)(O)O)CO1` (single isomer, unassigned), the concentration for a half-maximal effect (EC50) is 0.5 nM in assay [3] (Homo sapiens, T-cell); 0.6 nM in assay [3] (t-cell); 8 nM and 3 nM in assay [4] (t-cell); 2900 nM and 350 nM and 1100 nM in assay [2] (t-cell).
